# Assay results taken from paper PMC11638873 (Molecular Therapy, 2024).
# Values joined by “and” are separate entries in the source; they are usually repeats but may differ in a detail not shown here. Equal entries are not always repeated.
# What was measured:
# [1] = cited from earlier work
# [2] = tested on: premature termination codons (PTCs) / natural termination codons (NTCs); conditions: cited from earlier work
# [3] = tested on: human liver microsomes (CYP, UGT); assay: In vitro metabolism on human liver microsomes; assay type: in vitro ADME; conditions: for glucuronate metabolite detection after HLM incubation: with cofactors for UGT activity
# In short: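 Test compound (1 mM) incubated at 37 °C with pooled HLMs from 50 donors of both sexes (20 mg protein/mL). Buffer was 100 mM potassium phosphate or 100 mM Tris-HCl, pH 7.4, each with 20 mM NADPH. Reactions stopped with acetonitrile at 0, 5, 30 and 60 min; supernatant analysed by HPLC-MS. % remaining vs 0 min; mean ± SEM; one-way ANOVA vs time 0.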
# [4] = assay type: in vivo, mouse; conditions: 60 mg/kg daily oral
# In short: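 Homozygous G542X mice were dosed orally once daily from P21 for 15 days. Controls were 3 WT and 3 mutant mice given water. Afterwards, isolated tissues from each group were stained with hematoxylin and eosin to check for tissue damage.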
# [5] = Biodistribution study after single oral dose in wild-type C57BL/6 mice; assay type: in vivo, mouse; conditions: 60 mg/kg single oral dose
# [6] = tested on: CFTR (G542X nonsense mutation); assay type: in vivo, mouse; conditions: 60 mg/kg daily oral, 15 days
# In short: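 G542X homozygous mice (n = 5, genotyped by allele-specific PCR) gavaged daily from P21 for 15 days; 3 WT and 3 mutant mice given water as vehicle. Lung RNA (20–25 mg tissue) for real-time RT-PCR. Lung protein (40 mg tissue, RIPA plus 1% protease inhibitors, Bradford) for western blot, normalized to tubulin and negative control. Triplicate per mouse; mean ± SEM; two-way ANOVA vs untreated mutant.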
compound,measurement,setting,value
"CC(=O)Nc1noc(C)n1 [NV848, N-(5-methyl-1,2,4-oxadiazol-3-yl)acetamide]",tolerability in vivo,[1],good tolerability in vivo
same,specificity for PTCs,[2],specificity for PTCs without interfering with NTCs
same,metabolic stability in HLM compared to PTC124,"[3]; CYP, UGT and other liver microsome enzymes",higher metabolic stability compared to PTC124
same,consumption after HLM incubation,"[3]; after 60 min, CYP-DPBS condition",14.62%
same,consumption after HLM incubation,"[3]; after 60 min, CYP-Tris condition",5.27%
same,consumption after HLM incubation,"[3]; after 60 min, CYP/UGT-DPBS condition",5.65%
same,consumption after HLM incubation,"[3]; after 60 min, CYP/UGT-Tris condition",13.04%
same,glucuronate metabolite detection after HLM incubation,[3],no glucuronate metabolites were detected
same,tissue damage after chronic administration (H&E staining),[4]; 15 days,no signs of tissue damage
same,tolerability of oral treatment for 2 weeks,[4]; CFTR G542X/G542X mice,well tolerated in mice and did not cause toxicity
same,last detection in lungs,[5],2 h
same,concentration in kidneys (individual mice),"[5]; 45 min, found in two mice",145 ng/g and 794 ng/g
same,concentration in pancreas,[5]; 45 min to 2 h,stable concentrations from 45 min to 2 h
same,average plasma concentration,[5]; 24 h,0.06 g/mL
same,lung CFTR mRNA expression (real-time RT-PCR),"[6]; CFTR G542X/G542X mice, vs untreated mutant",increase in CFTR mRNA expression
same,"CFTR detection in lung sections (IHC), apical membranes of pulmonary ducts",[6]; mouse M2,intensity similar to CFTR^WT
"O=C(O)c1cccc(-c2noc(-c3ccccc3F)n2)c1 [PTC124, reference compound]",metabolic consumption after HLM incubation,"[3]; after 60 min, HLM condition not specified",46.25%
same,glucuronate metabolite detection after HLM incubation,[3],glucuronate derivative was the primary metabolite detected
